Reference: ChEMBL document CHEMBL4689842, “EUbOPEN Chemogenomics Library wave 1” (2021)

Tested on: HEK-293T
Assay: Multiplex assay against HEK293T;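 on Population Tubulin-Different-Phenotype (%): share of the cells with healthy nuclei that show this phenotype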
Assay type: toxicity, cell-based
Settings: human
In short: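 At seeding, live cells were stained with Hoechst33342, BioTracker Green Microtubule Cytoskeleton Dye, MitoTracker Red and Annexin V Alexa Fluor 680. After compound addition they were imaged on a CQ1 microscope at 37°C and 5% CO2, and CellPathfinder machine-learning gating sorted them into Hoechst high-intensity objects or normal cells, with normal cells further split into healthy, pyknosed or fragmented nuclei and pyknosed cells into mitotic or apoptotic. Tubulin, mitochondrial-mass and membrane-permeability phenotypes are given as per cents of cells with healthy nuclei.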

[1] = 12 h, 1 µM, compound concentration 1 uM, replicate 1
[2] = 12 h, 1 µM, compound concentration 1 uM, replicate 2
[3] = 12 h, 10 µM, compound concentration 10 uM, replicate 1
[4] = 12 h, 10 µM, compound concentration 10 uM, replicate 2
[5] = 24 h, 1 µM, compound concentration 1 uM, replicate 1
[6] = 24 h, 1 µM, compound concentration 1 uM, replicate 2
[7] = 24 h, 10 µM, compound concentration 10 uM, replicate 1
[8] = 24 h, 10 µM, compound concentration 10 uM, replicate 2
[9] = 48 h, 1 µM, compound concentration 1 uM, replicate 1
[10] = 48 h, 1 µM, compound concentration 1 uM, replicate 2
[11] = 48 h, 10 µM, compound concentration 10 uM, replicate 1
[12] = 48 h, 10 µM, compound concentration 10 uM, replicate 2

Structure (SMILES): CCCCN(CC)c1nc(C)nc2c1c(C)cn2-c1c(C)cc(C)cc1C.Cl
- Population Apoptotic (%) [1]: 49%
- Population Fragmented Nuclei (%) [1]: 15%
- Population Healthy Nuclei (%) [1]: 45%
- Population Hoechst High Intensity Objects (%) [1]: 16%
- Population Membrane Permeable-Phenotype (%) [1]: 5%
- Population Mitochondria Different-Phenotype (%) [1]: 79%
- Population Mitotic Cells (%) [1]: 50%
- Population Normal (%) [1]: 83%
- Population Pyknosed Nuclei (%) [1]: 39%
- Population Tubulin-Different-Phenotype (%) [1]: 32%
- Total Cell Count [1]: 241
- Population Apoptotic (%) [2]: 11%
- Population Fragmented Nuclei (%) [2]: 5%
- Population Healthy Nuclei (%) [2]: 43%
- Population Hoechst High Intensity Objects (%) [2]: 1%
- Population Membrane Permeable-Phenotype (%) [2]: 6%
- Population Mitochondria Different-Phenotype (%) [2]: 11%
- Population Mitotic Cells (%) [2]: 88%
- Population Normal (%) [2]: 98%
- Population Pyknosed Nuclei (%) [2]: 51%
- Population Tubulin-Different-Phenotype (%) [2]: 17%
- Total Cell Count [2]: 240
- Population Apoptotic (%) [3]: 59%
- Population Fragmented Nuclei (%) [3]: 13%
- Population Hoechst High Intensity Objects (%) [3]: 8%
- Population Membrane Permeable-Phenotype (%) [3]: 1%
- Population Mitochondria Different-Phenotype (%) [3]: 95%
- Population Mitotic Cells (%) [3]: 40%
- Population Normal (%) [3]: 91%
- Population Pyknosed Nuclei (%) [3]: 49%
- Population Tubulin-Different-Phenotype (%) [3]: 75%
- Total Cell Count [3]: 236
- Population Apoptotic (%) [4]: 27%
- Population Fragmented Nuclei (%) [4]: 7%
- Population Healthy Nuclei (%) [4]: 37%
- Population Hoechst High Intensity Objects (%) [4]: 7%
- Population Membrane Permeable-Phenotype (%) [4]: 6%
- Population Mitochondria Different-Phenotype (%) [4]: 68%
- Population Mitotic Cells (%) [4]: 72%
- Population Normal (%) [4]: 92%
- Population Pyknosed Nuclei (%) [4]: 54%
- Population Tubulin-Different-Phenotype (%) [4]: 60%
- Total Cell Count [4]: 211
- Population Apoptotic (%) [5]: 48%
- Population Fragmented Nuclei (%) [5]: 16%
- Population Healthy Nuclei (%) [5]: 41%
- Population Hoechst High Intensity Objects (%) [5]: 13%
- Population Membrane Permeable-Phenotype (%) [5]: 4%
- Population Mitochondria Different-Phenotype (%) [5]: 61%
- Population Mitotic Cells (%) [5]: 51%
- Population Normal (%) [5]: 86%
- Population Pyknosed Nuclei (%) [5]: 42%
- Population Tubulin-Different-Phenotype (%) [5]: 36%
- Total Cell Count [5]: 247
- Population Apoptotic (%) [6]: 15%
- Population Fragmented Nuclei (%) [6]: 4%
- Population Healthy Nuclei (%) [6]: 61%
- Population Hoechst High Intensity Objects (%) [6]: 1%
- Population Membrane Permeable-Phenotype (%) [6]: 9%
- Population Mitochondria Different-Phenotype (%) [6]: 13%
- Population Mitotic Cells (%) [6]: 84%
- Population Normal (%) [6]: 98%
- Population Pyknosed Nuclei (%) [6]: 33%
- Population Tubulin-Different-Phenotype (%) [6]: 21%
- Total Cell Count [6]: 308
- Population Apoptotic (%) [7]: 64%
- Population Fragmented Nuclei (%) [7]: 10%
- Population Hoechst High Intensity Objects (%) [7]: 9%
- Population Membrane Permeable-Phenotype (%) [7]: 1%
- Population Mitochondria Different-Phenotype (%) [7]: 95%
- Population Mitotic Cells (%) [7]: 35%
- Population Normal (%) [7]: 90%
- Population Pyknosed Nuclei (%) [7]: 37%
- Population Tubulin-Different-Phenotype (%) [7]: 89%
- Population Apoptotic (%) [8]: 29%
- Population Fragmented Nuclei (%) [8]: 4%
- Population Healthy Nuclei (%) [8]: 51%
- Population Hoechst High Intensity Objects (%) [8]: 6%
- Population Membrane Permeable-Phenotype (%) [8]: 4%
- Population Mitochondria Different-Phenotype (%) [8]: 73%
- Population Mitotic Cells (%) [8]: 70%
- Population Normal (%) [8]: 93%
- Population Pyknosed Nuclei (%) [8]: 44%
- Population Tubulin-Different-Phenotype (%) [8]: 81%
- Total Cell Count [8]: 231
- Population Apoptotic (%) [9]: 43%
- Population Fragmented Nuclei (%) [9]: 20%
- Population Healthy Nuclei (%) [9]: 46%
- Population Hoechst High Intensity Objects (%) [9]: 12%
- Population Membrane Permeable-Phenotype (%) [9]: 2%
- Population Mitochondria Different-Phenotype (%) [9]: 26%
- Population Mitotic Cells (%) [9]: 56%
- Population Normal (%) [9]: 87%
- Population Pyknosed Nuclei (%) [9]: 32%
- Population Tubulin-Different-Phenotype (%) [9]: 22%
- Total Cell Count [9]: 315
- Population Apoptotic (%) [10]: 15%
- Population Fragmented Nuclei (%) [10]: 7%
- Population Healthy Nuclei (%) [10]: 82%
- Population Hoechst High Intensity Objects (%) [10]: 3%
- Population Membrane Permeable-Phenotype (%) [10]: 4%
- Population Mitochondria Different-Phenotype (%) [10]: 8%
- Population Mitotic Cells (%) [10]: 84%
- Population Normal (%) [10]: 96%
- Population Pyknosed Nuclei (%) [10]: 10%
- Population Tubulin-Different-Phenotype (%) [10]: 17%
- Total Cell Count [10]: 539
- Population Apoptotic (%) [11]: 49%
- Population Fragmented Nuclei (%) [11]: 13%
- Population Healthy Nuclei (%) [11]: 67%
- Population Hoechst High Intensity Objects (%) [11]: 9%
- Population Membrane Permeable-Phenotype (%) [11]: 3%
- Population Mitochondria Different-Phenotype (%) [11]: 74%
- Population Mitotic Cells (%) [11]: 50%
- Population Normal (%) [11]: 90%
- Population Pyknosed Nuclei (%) [11]: 19%
- Population Tubulin-Different-Phenotype (%) [11]: 70%
- Total Cell Count [11]: 365
- Population Apoptotic (%) [12]: 36%
- Population Fragmented Nuclei (%) [12]: 7%
- Population Healthy Nuclei (%) [12]: 74%
- Population Hoechst High Intensity Objects (%) [12]: 2%
- Population Membrane Permeable-Phenotype (%) [12]: 0%
- Population Mitochondria Different-Phenotype (%) [12]: 54%
- Population Mitotic Cells (%) [12]: 63%
- Population Normal (%) [12]: 97%
- Population Pyknosed Nuclei (%) [12]: 18%
- Population Tubulin-Different-Phenotype (%) [12]: 67%
- Total Cell Count [12]: 337
